Assay results published in ChEMBL document CHEMBL1140523, “Benzazepinone Nav1.7 blockers: potential treatments for neuropathic pain” (Bioorg Med Chem Lett, 2007).

Key:
[1] = molecular target: hERG (KCNH2) (Homo sapiens, UniProt Q12809); assay: (§1) Displacement of [35S]MK-0499 from hERG at 10 uM; settings: probe [35S]MK-0499
[2] = Cmax in Sprague-Dawley rat at 1 mg/kg, iv or 3 mg/kg, po; assay type: ADME, organism-based; settings: in vivo
Method in brief: (§2)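 Fasted male Sprague–Dawley rats received 1.0 mg/kg iv through a femoral vein cannula (n = 3) or 3.0 mg/kg po by gavage (n = 3). Serial blood was drawn at 5 min (iv only), 15 and 30 min, and 1, 2, 4, 6 and 8 h. Plasma was protein-precipitated with acetonitrile and analysed by LC–MS/MS.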

[3] = (§3) Half life in Sprague-Dawley rat at 1 mg/kg, iv or 3 mg/kg, po; assay type: ADME, organism-based; settings: Sprague-Dawley, in vivo; method in brief: as §2
[4] = Plasma clearance in Sprague-Dawley rat at 1 mg/kg, iv or 3 mg/kg, po; assay type: ADME, organism-based; method in brief: as §2
[5] = (§4) Oral bioavailability in Sprague-Dawley rat at 3 mg/kg; assay type: ADME, organism-based; settings: Sprague-Dawley, in vivo; method in brief: as §2
[6] = molecular target: Sodium channel protein type 9 subunit alpha (Homo sapiens, UniProt Q15858); assay: Inhibition of human sodium channel Nav1.7 by FRET assay
Sodium channel protein type 9 subunit alpha, sequence (Q15858 whole entry): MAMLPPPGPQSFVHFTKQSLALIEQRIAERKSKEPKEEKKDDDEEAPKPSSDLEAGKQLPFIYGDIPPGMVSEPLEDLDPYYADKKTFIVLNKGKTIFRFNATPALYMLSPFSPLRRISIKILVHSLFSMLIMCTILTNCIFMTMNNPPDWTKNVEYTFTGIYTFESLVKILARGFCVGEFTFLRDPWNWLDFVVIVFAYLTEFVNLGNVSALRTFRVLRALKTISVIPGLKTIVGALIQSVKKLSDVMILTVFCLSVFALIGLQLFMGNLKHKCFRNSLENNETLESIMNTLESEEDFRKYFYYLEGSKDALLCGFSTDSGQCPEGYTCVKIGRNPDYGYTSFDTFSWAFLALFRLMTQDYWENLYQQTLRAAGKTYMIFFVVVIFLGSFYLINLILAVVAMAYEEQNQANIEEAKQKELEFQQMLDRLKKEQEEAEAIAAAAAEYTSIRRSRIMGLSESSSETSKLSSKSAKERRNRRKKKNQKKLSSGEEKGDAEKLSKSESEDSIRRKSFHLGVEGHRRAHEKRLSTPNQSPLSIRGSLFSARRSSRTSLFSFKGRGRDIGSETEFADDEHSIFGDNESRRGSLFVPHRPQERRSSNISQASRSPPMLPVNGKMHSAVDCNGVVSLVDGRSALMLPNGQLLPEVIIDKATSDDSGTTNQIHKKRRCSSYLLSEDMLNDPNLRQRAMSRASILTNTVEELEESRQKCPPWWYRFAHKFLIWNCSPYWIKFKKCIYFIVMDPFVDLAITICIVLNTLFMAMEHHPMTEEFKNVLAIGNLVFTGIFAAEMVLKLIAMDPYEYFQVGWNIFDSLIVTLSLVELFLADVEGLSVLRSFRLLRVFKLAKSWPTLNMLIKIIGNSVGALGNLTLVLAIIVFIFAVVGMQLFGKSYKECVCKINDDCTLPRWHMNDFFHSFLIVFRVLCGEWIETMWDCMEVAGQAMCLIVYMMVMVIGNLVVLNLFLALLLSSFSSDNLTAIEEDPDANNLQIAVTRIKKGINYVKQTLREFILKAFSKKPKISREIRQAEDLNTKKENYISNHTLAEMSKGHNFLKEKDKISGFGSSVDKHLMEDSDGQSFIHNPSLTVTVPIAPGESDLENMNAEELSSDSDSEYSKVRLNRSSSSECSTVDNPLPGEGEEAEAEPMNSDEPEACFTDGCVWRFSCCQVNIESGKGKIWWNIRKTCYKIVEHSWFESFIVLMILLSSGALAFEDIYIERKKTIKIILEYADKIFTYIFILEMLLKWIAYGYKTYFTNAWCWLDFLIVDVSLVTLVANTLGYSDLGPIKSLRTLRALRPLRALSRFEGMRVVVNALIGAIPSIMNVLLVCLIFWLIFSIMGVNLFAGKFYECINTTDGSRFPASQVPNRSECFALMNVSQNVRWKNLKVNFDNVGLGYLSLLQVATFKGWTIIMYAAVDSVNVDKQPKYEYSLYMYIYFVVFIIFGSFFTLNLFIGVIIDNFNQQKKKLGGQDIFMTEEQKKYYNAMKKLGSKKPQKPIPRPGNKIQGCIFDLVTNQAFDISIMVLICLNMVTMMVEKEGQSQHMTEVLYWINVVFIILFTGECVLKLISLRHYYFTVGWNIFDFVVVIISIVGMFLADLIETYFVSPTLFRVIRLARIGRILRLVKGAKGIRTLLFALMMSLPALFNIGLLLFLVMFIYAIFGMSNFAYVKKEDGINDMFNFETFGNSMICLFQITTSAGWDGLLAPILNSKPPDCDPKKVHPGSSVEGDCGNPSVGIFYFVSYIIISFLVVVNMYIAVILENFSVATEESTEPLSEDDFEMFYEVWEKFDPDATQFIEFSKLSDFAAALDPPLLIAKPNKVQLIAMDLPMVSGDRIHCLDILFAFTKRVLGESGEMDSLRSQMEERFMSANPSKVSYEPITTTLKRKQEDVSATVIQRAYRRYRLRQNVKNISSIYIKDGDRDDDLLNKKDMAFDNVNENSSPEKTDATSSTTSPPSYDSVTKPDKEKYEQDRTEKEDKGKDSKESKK
Method in brief: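 hNav1.7 block was measured in a functional membrane-potential assay read out as FRET between two membrane-associated dyes.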

[7] = system: Rattus norvegicus; assay: Reversal of allodynia in rat at 10 mg/kg, po after 4 hrs; assay type: functional
[8] = system: Rattus norvegicus; assay: Reversal of allodynia in rat at 10 mg/kg, po after 2 hrs; assay type: functional
[9] = system: Rattus norvegicus; assay: as §3; assay type: ADME, organism-based; settings: in vivo; method in brief: as §2
[10] = molecular target: Voltage-gated inwardly rectifying potassium channel KCNH2 (Homo sapiens, UniProt Q12809); assay: as §1; settings: 10 µM
Voltage-gated inwardly rectifying potassium channel KCNH2, sequence (Q12809 whole entry): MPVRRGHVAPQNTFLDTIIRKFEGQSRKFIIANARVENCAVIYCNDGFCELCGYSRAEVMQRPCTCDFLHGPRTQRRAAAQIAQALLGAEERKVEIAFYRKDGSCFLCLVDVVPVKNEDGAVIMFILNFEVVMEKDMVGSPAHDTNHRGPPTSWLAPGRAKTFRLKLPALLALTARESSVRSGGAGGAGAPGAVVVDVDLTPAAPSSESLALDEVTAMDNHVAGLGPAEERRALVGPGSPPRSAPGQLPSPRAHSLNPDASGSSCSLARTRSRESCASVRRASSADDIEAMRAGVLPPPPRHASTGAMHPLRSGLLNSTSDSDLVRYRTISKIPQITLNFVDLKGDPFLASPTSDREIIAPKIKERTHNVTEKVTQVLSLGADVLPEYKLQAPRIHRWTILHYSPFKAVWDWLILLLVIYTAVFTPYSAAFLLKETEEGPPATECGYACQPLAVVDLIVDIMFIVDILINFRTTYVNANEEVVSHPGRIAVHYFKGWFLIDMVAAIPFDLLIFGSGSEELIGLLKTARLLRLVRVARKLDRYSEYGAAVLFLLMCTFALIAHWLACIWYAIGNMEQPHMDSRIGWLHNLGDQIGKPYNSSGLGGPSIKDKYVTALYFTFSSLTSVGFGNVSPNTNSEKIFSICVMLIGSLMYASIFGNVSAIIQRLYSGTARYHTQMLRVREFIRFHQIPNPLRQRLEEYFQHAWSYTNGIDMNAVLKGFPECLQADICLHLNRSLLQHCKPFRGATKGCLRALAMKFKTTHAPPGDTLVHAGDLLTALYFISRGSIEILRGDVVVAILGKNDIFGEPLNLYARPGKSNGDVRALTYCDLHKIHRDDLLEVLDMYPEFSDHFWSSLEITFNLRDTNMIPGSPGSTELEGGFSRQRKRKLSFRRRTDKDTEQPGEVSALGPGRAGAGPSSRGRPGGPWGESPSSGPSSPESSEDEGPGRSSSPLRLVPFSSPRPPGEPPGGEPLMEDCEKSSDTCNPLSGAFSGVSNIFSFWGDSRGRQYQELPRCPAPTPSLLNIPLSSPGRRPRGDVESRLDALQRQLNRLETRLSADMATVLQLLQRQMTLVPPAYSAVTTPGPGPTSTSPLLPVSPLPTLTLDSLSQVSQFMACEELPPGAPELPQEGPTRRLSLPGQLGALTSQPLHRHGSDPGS

[11] = system: Rattus norvegicus; assay: as §4; assay type: ADME, organism-based; settings: in vivo; method in brief: as §2

hERG (KCNH2), sequence (Q12809 whole entry): as above

| Cmax [2] | half-life [3] | clearance [4] | bioavailability [5] | IC50 [6] | t1/2 [9] | F [11] | Structure (SMILES) | inhibition at 10 µM [1] | Activity [7] | Activity [8] | Inhibition [10] |
| --- | --- | --- | --- | --- | --- | --- | --- | --- | --- | --- | --- |
| – | – | – | – | – | – | – | CC(C)N1C(=O)[C@H](NC(=O)[C@@H](Cc2ccccc2OC(F)(F)F)NC(=O)OC(C)(C)C)CCc2ccccc21 | 17% | – | – | – |
| 430 nM | 2.6 h | 51 mL/min/kg | 86% | 128 nM | – | – | CC(C)N1C(=O)[C@H](NC(=O)[C@@H](Cc2ccccc2OC(F)(F)F)NC(=O)c2ccc(F)cc2C(F)(F)F)CCc2ccccc21 | 31% | – | – | – |
| 550 nM | 1.2 h | 43 mL/min/kg | 60% | 177 nM | – | – | CC(C)N1C(=O)[C@H](NC(=O)[C@@H](Cc2ccccc2OC(F)(F)F)NC(=O)c2ccccn2)CCc2ccccc21 | 61% | – | – | – |
| – | – | – | – | 453 nM | – | – | CC(C)N1C(=O)[C@H](NC(=O)[C@@H](Cc2ccccc2OC(F)(F)F)NC(=O)c2ccncc2)CCc2ccccc21 | 44% | – | – | – |
| – | – | – | – | 146 nM | – | – | CC(C)N1C(=O)[C@H](NC(=O)[C@@H](Cc2cccc(F)c2F)NC(=O)c2ccc(F)cc2C(F)(F)F)CCc2cc(Cl)ccc21 | 3% | – | – | – |
| 520 nM | 2.6 h | 29 mL/min/kg | 65% | 169 nM | – | – | CC(C)N1C(=O)[C@H](NC(=O)[C@@H](Cc2ccccc2OC(F)(F)F)NC(=O)c2ccc(F)cc2C(F)(F)F)CCc2cc(Cl)ccc21 | 7% | – | – | – |
| – | 2 h | 40 mL/min/kg | 25% | 44 nM | – | – | CC(C)N1C(=O)[C@H](NC(=O)[C@@H](Cc2ccccc2OC(F)(F)F)NC(=O)OC(C)(C)C)COc2ccccc21 | 17% | – | – | – |
| 330 nM | 2.8 h | 44 mL/min/kg | 90% | 30 nM | – | – | CC(C)N1C(=O)[C@H](NC(=O)[C@@H](Cc2ccccc2F)NC(=O)c2ccc(F)cc2C(F)(F)F)CCc2cc(Cl)ccc21 | 32% | 28% | 56% | – |
| 140 nM | 1.8 h | 31 mL/min/kg | 16% | 131 nM | – | – | CC(C)N1C(=O)[C@H](NC(=O)[C@@H](Cc2ccccc2OC(F)(F)F)NC(=O)C(C)(C)C)CCc2ccccc21 | 18% | – | – | – |
| – | 3 h | 13 mL/min/kg | 31% | 108 nM | – | – | CC(C)N1C(=O)[C@H](NC(=O)[C@@H](Cc2ccccc2OC(F)(F)F)NC(=O)OC(C)(C)C)CCc2cc(Cl)ccc21 | 32% | – | – | – |
| 330 nM | 2.5 h | 23 mL/min/kg | 42% | 203 nM | – | – | CC(C)N1C(=O)[C@H](NC(=O)[C@@H](Cc2ccccc2OC(F)(F)F)NC(=O)C(C)(C(F)(F)F)C(F)(F)F)CCc2ccccc21 | 10% | – | – | – |
| 740 nM | 2 h | 19 mL/min/kg | 68% | 290 nM | – | – | CC(C)N1C(=O)[C@H](NC(=O)[C@@H](Cc2c(F)cccc2F)NC(=O)c2ccc(F)cc2C(F)(F)F)CCc2cc(Cl)ccc21 | 7% | 35% | 18% | – |
| 1470 nM | 2.9 h | 12 mL/min/kg | 70% | 107 nM | – | – | CC(C)N1C(=O)[C@H](NC(=O)[C@@H](Cc2c(Cl)cccc2Cl)NC(=O)c2ccc(F)cc2C(F)(F)F)CCc2cc(Cl)ccc21 | 20% | 9% | 14% | – |
| 260 nM | 2.2 h | 32 mL/min/kg | 42% | 232 nM | – | – | CC(C)N1C(=O)[C@H](NC(=O)[C@@H](Cc2cc(F)ccc2F)NC(=O)c2ccc(F)cc2C(F)(F)F)CCc2cc(Cl)ccc21 | 10% | 61% | 55% | – |
| – | – | – | – | 868 nM | – | – | CC(C)N1C(=O)[C@H](NC(=O)[C@@H](Cc2ccccc2OC(F)(F)F)NC(=O)C(F)(F)F)CCc2ccccc21 | 40% | – | – | – |
| – | – | – | – | 98 nM | – | – | CC(C)N1C(=O)[C@H](NC(=O)[C@@H](Cc2ccccc2OC(F)(F)F)NC(=O)c2ccccc2C(F)(F)F)CCc2ccccc21 | 0% | – | – | – |
| 240 nM | 2.1 h | 66 mL/min/kg | 50% | 94 nM | – | – | CC(C)N1C(=O)[C@H](NC(=O)[C@@H](Cc2ccccc2OC(F)(F)F)NC(=O)c2ccc(F)cc2)CCc2ccccc21 | 26% | – | – | – |
| – | – | – | – | 175 nM | – | – | CC(C)N1C(=O)[C@H](NC(=O)[C@@H](Cc2ccccc2OC(F)(F)F)NC(=O)c2ccc(C(F)(F)F)cc2)CCc2ccccc21 | 43% | – | – | – |
| 150 nM | 1.5 h | 43 mL/min/kg | 18% | 22 nM | – | – | CC(C)N1C(=O)[C@H](NC(=O)[C@@H](Cc2ccccc2OC(F)(F)F)NC(=O)c2ccccc2)CCc2ccccc21 | 83% | – | – | – |
| – | – | – | – | 80 nM | 1.9 h | 4% | CC(C)N1C(=O)C(NC(=O)[C@@H](Cc2ccccc2OC(F)(F)F)NC(=O)OC(C)(C)C)CCc2cccnc21 (stereo in doubt; 24) | – | – | – | 7% |
| – | 1.4 h | 24 mL/min/kg | – | 79 nM | – | 27% | CC(C)N1C(=O)C(NC(=O)[C@@H](Cc2ccccc2OC(F)(F)F)NC(=O)OC(C)(C)C)CCc2cccnc21 (stereo in doubt; 25) | – | – | – | 18% |

| Structure (SMILES) | Cmax [2] | half-life [3] | clearance [4] | bioavailability [5] | IC50 [6] | t1/2 [9] | F [11] | inhibition at 10 µM [1] | Activity [7] | Activity [8] | Inhibition [10] |
| --- | --- | --- | --- | --- | --- | --- | --- | --- | --- | --- | --- |
| CC(C)N1C(=O)[C@H](NC(=O)[C@@H](Cc2ccccc2OC(F)(F)F)NC(=O)c2cncnc2)CCc2ccccc21 | – | – | – | – | > 1000 nM | – | – | – | – | – | – |
| CC(C)N1C(=O)[C@H](NC(=O)[C@@H](Cc2ccc(F)cc2F)NC(=O)c2ccc(F)cc2C(F)(F)F)CCc2cc(Cl)ccc21 | – | – | – | – | > 1000 nM | – | – | – | – | – | – |
| CC(C)N1C(=O)[C@H](NC(=O)[C@@H](Cc2ccccc2OC(F)(F)F)NC(=O)c2ncccn2)CCc2ccccc21 | – | – | – | – | > 1000 nM | – | – | 15% | – | – | – |
| CC(=O)N[C@H](Cc1ccccc1OC(F)(F)F)C(=O)N[C@@H]1CCc2ccccc2N(C(C)C)C1=O | – | – | – | – | > 1000 nM | – | – | 9% | – | – | – |
